For two compounds, Activity results are on record in ChEMBL document CHEMBL4334489, “Asperpyridone A: An Unusual Pyridone Alkaloid Exerts Hypoglycemic Activity through the Insulin Signaling Pathway” (J Nat Prod, 2019).

Active and inactive are the calls of the source. The rule behind the calls is not given here.

The subject of data set [1] is HepG2. In words: Cytotoxicity against human HepG2 cells. Type of data set: cell-based.
The next data set deals with ASPC1. In words: Cytotoxicity against human AsPC1 cells. The format is cell-based.
Data set [2] has as its system HepG2. In words: Antidiabetic activity in human HepG2 cells assessed as increase in glucose consumption at 50 uM by glucose oxidase method. Type of data set: functional, cell-based. In a few lines:
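HepG2 cells grown in DMEM with 10% FBS and 1% penicillin/streptomycin at 37 °C under 5% CO2. Cells were treated with 50 μM test compound or 0.1% DMSO vehicle. Glucose remaining in the culture supernatant was measured with a glucose oxidase–peroxidase kit.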

The next data set relates to BXPC-3. In words: Cytotoxicity against human BxPC3 cells. Type of data set: cell-based.
The next data set concerns Panc02. In words: Cytotoxicity against mouse Panc02 cells. Type of data set: cell-based.
The subject of the next data set is CT26. Briefly: Cytotoxicity against mouse CT26 cells. Type of data set: cell-based.
Data set [3] relates to HepG2. In words: Effect on 2-NBDG uptake in insulin-resistant human HepG2 cells at 0.2 uM pretreated with insulin for 24 hrs followed by compound addition incubated for 24 hrs and subsequent 2-NBDG measured after 30 mins by propidium iodide staining based flow cytometry analysis (reference value: 33.4 %). The format is functional. (In general: In flow cytometry, cells or beads pass a laser one at a time.)

The test system of data set [4] is HepG2. Briefly: Effect on 2-NBDG uptake in insulin-resistant human HepG2 cells at 1 uM pretreated with insulin for 24 hrs followed by compound addition incubated for 24 hrs and subsequent 2-NBDG measured after 30 mins by propidium iodide staining based flow cytometry analysis (reference value: 33.4 %). Type of data set: functional.
The subject of data set [5] is HepG2. Briefly: Effect on 2-NBDG uptake in insulin-resistant human HepG2 cells at 10 uM pretreated with insulin for 24 hrs followed by compound addition incubated for 24 hrs and subsequent 2-NBDG measured after 30 mins by propidium iodide staining based flow cytometry analysis (reference value: 33.4 %). The format is functional.
Data set [6] has as its system HepG2. Briefly: Effect on 2-NBDG uptake in insulin-resistant human HepG2 cells at 25 uM pretreated with insulin for 24 hrs followed by compound addition incubated for 24 hrs and subsequent 2-NBDG measured after 30 mins by propidium iodide staining based flow cytometry analysis (reference value: 33.4 %). Type of data set: functional.
In data set [7] the test system is HepG2. Briefly: Increase in PCK2 gene expression in insulin-resistant human HepG2 cells at 10 uM using SYBR-green based qRT-PCR analysis. Type of data set: functional, cell-based. (Real-time PCR tracks product formation cycle by cycle.)
Data set [8] has as its system HepG2. Briefly: Increase in FGF21 gene expression in insulin-resistant human HepG2 cells using SYBR-green based qRT-PCR analysis. Type of data set: functional, cell-based. The essentials:
(§1)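 HepG2 cells were made insulin-resistant with 0.1 units/mL insulin in serum-free DMEM for 24 h, then treated with compound at several doses (5–25 μM range) against a 1% DMSO vehicle control. Transcript levels of the target genes were quantified by qRT-PCR.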

The test system of data set [9] is HepG2. Briefly: Increase in FGF21 gene expression in insulin-resistant human HepG2 cells at 10 uM using SYBR-green based qRT-PCR analysis. Type of data set: functional, cell-based. The essentials: as §1
Data set [10] has as its system HepG2. Briefly: Effect on 2-NBDG uptake in insulin-resistant human HepG2 cells at 50 uM pretreated with insulin for 24 hrs followed by compound addition incubated for 24 hrs and subsequent 2-NBDG measured after 30 mins by propidium iodide staining based flow cytometry analysis (reference value: 65.4 %). Type of data set: functional.
The test system of data set [11] is HepG2. In words: Effect on 2-NBDG uptake in insulin-resistant human HepG2 cells at 500 uM pretreated with insulin for 24 hrs followed by compound addition incubated for 24 hrs and subsequent 2-NBDG measured after 30 mins by propidium iodide staining based flow cytometry analysis (reference value: 65.4 %). Type of data set: functional.
Data set [12] relates to HepG2. In words: Effect on 2-NBDG uptake in insulin-resistant human HepG2 cells at 750 uM pretreated with insulin for 24 hrs followed by compound addition incubated for 24 hrs and subsequent 2-NBDG measured after 30 mins by propidium iodide staining based flow cytometry analysis (reference value: 65.4 %). Type of data set: functional.
Data set [13] has as its system HepG2. Briefly: Effect on 2-NBDG uptake in insulin-resistant human HepG2 cells at 1000 uM pretreated with insulin for 24 hrs followed by compound addition incubated for 24 hrs and subsequent 2-NBDG measured after 30 mins by propidium iodide staining based flow cytometry analysis analysis (reference value: 65.4 %). Type of data set: functional.

With `COn1ccc2c(c1=O)[C@H]1[C@@H](C[C@H](C)C[C@@H]1C)[C@H](C)O2`, the Activity result is reported as “Non-Toxic” in the data set on HepG2 [1]; “Non-Toxic” with ASPC1; “Non-Toxic” with BXPC-3; “Non-Toxic” in the data set with Panc02; “Non-Toxic” in the data set on CT26; 45.1% in the data set with HepG2 [3]. Also, the Activity was 47.5% with HepG2 [4], 53.6% with HepG2 [5], 46.9% with HepG2 [6] and “Dose-dependent effect” with HepG2 [8]. In addition, the result in the data set with HepG2 [2], in the data set on HepG2 [7] and with HepG2 [9] was Active.
For `CN(C)C(=N)NC(=N)N` [METFORMIN], the Activity in the data set on HepG2 [10] is on record as 31.9%; with HepG2 [11] it was 42.5%; in the data set on HepG2 [12], 46.1%; in the data set on HepG2 [13], 45.6%.
